Results taken from ChEMBL document CHEMBL5712889, “Neuronal activity controls Bdnf expression via Polycomb de-repression and CREB/CBP/JMJD3 activation in mature neurons” (Nat Commun, 2016).
Active and inactive are the calls of the source.

How the values were obtained:
Assay type in all cases: functional, cell-based
Hippocampal neurone [1] = experiment: Anti-neuronal activity against hippocampal neuron in Wistar rat assessed as H89 blocked CREB phosphorylation at Serine 133 by western blot analysis
Hippocampal neurone [2] = experiment: Anti-neuronal activity against hippocampal neuron in Wistar rat assessed as blocked transcriptional activation of promoters II by qPCR assay analysis
Procedure, shortened: (§1)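 Rat hippocampal cultures (15 DIV) were pretreated for 1 h with 10 µM SB203580 (p38 inhibitor), then given 20 µM NMDA for 5 min. Bdnf transcripts were measured by RT-qPCR 30 min after NMDA, using 0.5 µM primers and Gapdh, GusB and Pgk1 as reference genes. Samples were compared with non-stimulated controls; n = independent cultures.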

Hippocampal neurone [3] = experiment: Anti-neuronal activity against hippocampal neuron in Wistar rat assessed as blocked transcriptional activation of promoters VI by qPCR assay analysis; procedure, shortened: as §1
Hippocampal neurone [4] = experiment: Anti-neuronal activity against hippocampal neuron in Wistar rat assessed as H3K27Ac promoters I by qPCR assay analysis
Procedure, shortened: (§2)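 E18 Wistar rat hippocampal neurons were cultured 15 DIV and stimulated with 20 µM NMDA for 5 min, then the medium was replaced. Cells were crosslinked with 1% formaldehyde for 10 min at 37 °C and chromatin sonicated to 400–700 bp. 100 µg protein per overnight immunoprecipitation at 4 °C, with rabbit IgG as negative control. Promoter DNA was quantified by qPCR against unstimulated controls; n = independent cultures.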

Hippocampal neurone [5] = experiment: Anti-neuronal activity against hippocampal neuron in Wistar rat assessed as H3K27Ac promoters VI by qPCR assay analysis; procedure, shortened: as §2
Hippocampal neurone [6] = experiment: Anti-neuronal activity against hippocampal neuron in Wistar rat assessed as active CREB was found at the BDNF promoters by qPCR assay analysis; procedure, shortened: as §2
Hippocampal neurone [7] = experiment: Anti-neuronal activity against hippocampal neuron in Wistar rat assessed as blocked recruitment of CBP by qPCR assay analysis; procedure, shortened: as §2
Hippocampal neurone [8] = experiment: Anti-neuronal activity against hippocampal neuron in Wistar rat assessed as impaired recruitment of JMJD3 by qPCR assay analysis; procedure, shortened: as §2
Hippocampal neurone [9] = experiment: Anti-neuronal activity against hippocampal neuron in Wistar rat assessed as blocked H3K27Me3 demethylation at promoters IV by qPCR assay analysis; procedure, shortened: as §2
Hippocampal neurone [10] = experiment: Anti-neuronal activity against hippocampal neuron in Wistar rat assessed as blocked H3K27Me3 demethylation at promoters VI by qPCR assay analysis; procedure, shortened: as §2
Hippocampal neurone [11] = experiment: Anti-neuronal activity against hippocampal neuron in Wistar rat assessed as higher levels of H3K27Me3 at promoter II by qPCR assay analysis; procedure, shortened: as §2

Measured: Activity

O=S(=O)(NCCNC/C=C/c1ccc(Br)cc1)c1cccc2cnccc12
active: Hippocampal neurone [1]

O=C(Nc1ccc(Cl)cc1)c1cc2ccccc2cc1O
active: Hippocampal neurone [2] | Hippocampal neurone [3] | Hippocampal neurone [4] | Hippocampal neurone [5] | Hippocampal neurone [6] | Hippocampal neurone [7] | Hippocampal neurone [8] | Hippocampal neurone [9] | Hippocampal neurone [10] | Hippocampal neurone [11]
